# Measured values taken from ChEMBL document CHEMBL4400522, “Chikungunya virus inhibition by synthetic coumarin-guanosine conjugates” (Eur J Med Chem, 2019).
# Assays:
# [1] = tested on: Chikungunya virus; assay: Antiviral activity against Chikungunya virus 899 infected in African green monkey Vero A cells assessed as inhibition of viral RNA replication by RT-qPCR analysis; assay type: functional, organism-based; details: Chikungunya virus, 899, Vero
# [2] = Lipophilicity, log P of the compound; assay type: physicochemical; details: octanol/water
# [3] = tested on: Chikungunya virus; assay: Antiviral activity against Chikungunya virus infected in African green monkey Vero cells assessed as reduction in virus-induced cytopathic effect after 7 days by MTS assay; assay type: functional, organism-based; details: 168 h
# [4] = Selectivity index, ratio of CC50 for African green monkey Vero cells to EC50 for chikungunya virus infected in African green monkey Vero E6 cells; assay type: toxicity, Vero C1008; details: read-out: Ratio CC50/EC50
# [5] = Cytotoxicity against African green monkey Vero A cells by MTS assay; assay type: cell-based; details: chlorocebus aethiops
# Summary of the method: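 Host-cell metabolism in Vero subtype A cells was measured by MTS read-out. CC50 is the concentration reducing host-cell metabolism by 50%. It was determined only for selected conjugates.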
# [6] = Selectivity index, ratio of CC50 for African green monkey Vero A cells to EC50 for chikungunya virus 899 infected in African green monkey Vero A cells; assay type: toxicity; details: read-out: Ratio CC50/EC50
# [7] = tested on: Chikungunya virus; assay: Antiviral activity against Chikungunya virus infected in African green monkey Vero E6 cells assessed as reduction in virus-induced cytopathic effect; assay type: functional, organism-based; details: Vero C1008
# [8] = Selectivity index, ratio of CC50 for African green monkey Vero E6 cells to EC50 for chikungunya virus infected in African green monkey Vero cells; assay type: toxicity, Vero C1008; details: read-out: Ratio CC50/EC50
# [9] = Aqueous solubility of the compound measured per 100 ml; assay type: physicochemical; details: buffer
SMILES,EC50 [1] [µM],also measured
Nc1nc(SCc2cc3cc(Br)ccc3oc2=O)c2nc(SCc3ccccc3)n([C@@H]3O[C@H](CO)[C@@H](O)[C@H]3O)c2n1,> 152,–
CSc1nc2c(SCc3cc4cc(Br)ccc4oc3=O)nc(N)nc2n1[C@@H]1O[C@H](CO)[C@@H](O)[C@H]1O,> 172,–
COc1ccc2oc(=O)c(CSc3nc(N)nc4c3nc(SCc3ccccc3)n4[C@@H]3O[C@H](CO)[C@@H](O)[C@H]3O)cc2c1,> 164,logP [2]: 2.78
Nc1nc(SCc2cc3cc(Cl)ccc3oc2=O)c2nc(SCc3ccccc3)n([C@@H]3O[C@H](CO)[C@@H](O)[C@H]3O)c2n1,> 163,–
C=C(C)[C@@]12OC3(c4ccccc4)O[C@@H]1[C@@H]1[C@@H]4O[C@]4(CO)[C@@H](O)[C@@]4(O)[C@@H](C=C(C)[C@@H]4O)[C@@]1(O3)[C@H](C)[C@@H]2OC(=O)C(C)CCCCCCCC (stereo partly specified),–,EC50 [3]: 0.6 µM; selectivity ratio [4]: 71.7
COc1cccc2cc(CSc3nc(N)nc4c3nc(SCc3cc5cccc(OC)c5oc3=O)n4[C@@H]3O[C@H](CO)[C@@H](O)[C@H]3O)c(=O)oc12,10.3,CC50 [5]: 96.5 µM; selectivity ratio [6]: 9.37; logP [2]: 2.97
Nc1nc(SCc2cc3ccccc3oc2=O)c2nc(SCc3cccc4ccccc34)n([C@@H]3O[C@H](CO)[C@@H](O)[C@H]3O)c2n1,> 159,–
CSc1nc2c(SCc3cc4cc(C)ccc4oc3=O)nc(N)nc2n1[C@@H]1O[C@H](CO)[C@@H](O)[C@H]1O,> 194,–
CSc1nc2c(SCc3cc4cc(Cl)ccc4oc3=O)nc(N)nc2n1[C@@H]1O[C@H](CO)[C@@H](O)[C@H]1O,> 186,–
Nc1nc(SCc2cc3cc(F)ccc3oc2=O)c2nc(SCc3cc4cc(F)ccc4oc3=O)n([C@@H]3O[C@H](CO)[C@@H](O)[C@H]3O)c2n1,> 146,–
Nc1nc(SCc2cc3ccccc3oc2=O)c2nc(SCc3ccccc3)n([C@@H]3O[C@H](CO)[C@@H](O)[C@H]3O)c2n1,> 173,–
COc1cccc2cc(CSc3nc(N)nc4c3nc(SC)n4[C@@H]3O[C@H](CO)[C@@H](O)[C@H]3O)c(=O)oc12,> 188,–
CCN1C(=O)CCSC1c1cc2cc(Cc3ccc4oc(C5SCCC(=O)N5CC)cc4c3)ccc2o1 (stereo unspecified),–,EC50 [7]: 1.9 µM; selectivity ratio [8]: 75
Nc1nc2c(nc(SCc3cccc4ccccc34)n2[C@@H]2O[C@H](CO)[C@@H](O)[C@H]2O)c(=S)[nH]1,> 212,–
COc1ccc2oc(=O)c(CSc3nc(N)nc4c3nc(SCc3cccc5ccccc35)n4[C@@H]3O[C@H](CO)[C@@H](O)[C@H]3O)cc2c1,13.9,CC50 [5]: > 227 µM; selectivity ratio [6]: > 16.3; logP [2]: 3.77
Nc1nc2c(nc(S)n2[C@@H]2O[C@H](CO)[C@@H](O)[C@H]2O)c(=S)[nH]1,> 302,logP [2]: -0.13
Nc1nc2c(nc(SCc3ccccc3)n2[C@@H]2O[C@H](CO)[C@@H](O)[C@H]2O)c(=S)[nH]1,> 237,–
Nc1nc(SCc2cc3cc(Cl)ccc3oc2=O)c2nc(SCc3cc4cc(Cl)ccc4oc3=O)n([C@@H]3O[C@H](CO)[C@@H](O)[C@H]3O)c2n1,> 140,–
Nc1nc(SCc2cc3cc(Br)ccc3oc2=O)c2nc(SCc3cc4cc(Br)ccc4oc3=O)n([C@@H]3O[C@H](CO)[C@@H](O)[C@H]3O)c2n1,> 124,–
CSCc1cc2ccccc2oc1=O,> 485,–
Nc1nc(SCc2cc3ccccc3oc2=O)c2nc(SCc3cc4ccccc4oc3=O)n([C@@H]3O[C@H](CO)[C@@H](O)[C@H]3O)c2n1,> 154,–
CSc1nc2c(SCc3cc4ccccc4oc3=O)nc(N)nc2n1[C@@H]1O[C@H](CO)[C@@H](O)[C@H]1O,> 198,–
COc1ccc2oc(=O)c(CSc3nc(N)nc4c3nc(SCc3cc5cc(OC)ccc5oc3=O)n4[C@@H]3O[C@H](CO)[C@@H](O)[C@H]3O)cc2c1,9.9,CC50 [5]: > 212 µM; selectivity ratio [6]: > 21.7; logP [2]: 3.01; solubility [9]: 7.2 mg
Cc1ccc2oc(=O)c(CSc3nc(N)nc4c3nc(SCc3cc5cc(C)ccc5oc3=O)n4[C@@H]3O[C@H](CO)[C@@H](O)[C@H]3O)cc2c1,40.9,CC50 [5]: 81.3 µM; selectivity ratio [6]: 1.98; logP [2]: 3.22
